Experimental data as given in ChEMBL document CHEMBL2034819, “β-Lapachone analogs with enhanced antiproliferative activity” (Eur J Med Chem, 2012).
Activity calls are given as the source filed them. The calls are words filed in the database; no cut-off is given here.

Legend:
SW1573 [1] = assay: Growth inhibition of human SW1573 cells by SRB assay; type: functional
In short: (§1)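 Cells kept in RPMI 1640 with 5% heat-inactivated FCS and 2 mM L-glutamine. Plated at 10 000 (HBL-100, SW1573), 15 000 (HeLa) or 20 000 (WiDr) cells/well. Drug added on day 1, in triplicate, over 1–100 µM with 0.25% DMSO final. Exposure 48 h. Cells TCA-fixed 60 min at 4 °C, then SRB-stained, OD 492 nm, background-corrected. GI50 reported.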

WiDr [2] = assay: Growth inhibition of human WiDr cells by SRB assay; type: functional; in short: as §1
HeLa [3] = assay: Growth inhibition of human HeLa cells by SRB assay; type: functional; in short: as §1
HBL-100 [4] = assay: Growth inhibition of human HBL100 cells by SRB assay; type: functional; in short: as §1
HBL-100 [5] = assay: Cell cycle arrest in human HBL100 cells assessed as accumulation at G2/M phase after 24 hrs by flow cytometric analysis; type: functional, cell-based
In short: (§2)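 Cells seeded at 2.5–5 × 10^5 per well and treated after 24 h at two concentrations per agent for a further 24 h. Harvested, then fixed in ice-cold 70% EtOH overnight. Treated with DNase-free RNase at 37 °C for 30 min and stained with PI. DNA content read by flow cytometry on 20 000 cells/sample. G0/G1, S and G2/M fractions gated.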

WiDr [6] = assay: Cell cycle arrest in human WiDr cells assessed as accumulation at G2/M phase after 24 hrs by flow cytometric analysis; type: functional, cell-based; in short: as §2
WiDr [7] = assay: Cell cycle arrest in human WiDr cells assessed as accumulation at S phase after 24 hrs by flow cytometric analysis; type: functional, cell-based; in short: as §2
SW1573 [8] = assay: Cell cycle arrest in human SW1573 cells assessed as accumulation at G2/M phase after 24 hrs by flow cytometric analysis; type: functional, cell-based; in short: as §2
HeLa [9] = assay: Cell cycle arrest in human HeLa cells assessed as accumulation at G2/M phase after 24 hrs by flow cytometric analysis; type: functional, cell-based; in short: as §2
HeLa [10] = assay: Cell cycle arrest in human HeLa cells assessed as accumulation at S phase after 24 hrs by flow cytometric analysis; type: functional, cell-based; in short: as §2
SW1573 [11] = assay: Cell cycle arrest in human SW1573 cells assessed as accumulation at S phase after 24 hrs by flow cytometric analysis; type: functional, cell-based; in short: as §2
HBL-100 [12] = assay: Cell cycle arrest in human HBL100 cells assessed as accumulation at S phase after 24 hrs by flow cytometric analysis; type: functional, cell-based; in short: as §2
[13] = target: DNA topoisomerase 2-alpha (Homo sapiens) (UniProt P11388); assay: Inhibition of human topoisomerase 2alpha-mediated kDNA decatenation
DNA topoisomerase 2-alpha (Homo sapiens), sequence (P11388 whole entry): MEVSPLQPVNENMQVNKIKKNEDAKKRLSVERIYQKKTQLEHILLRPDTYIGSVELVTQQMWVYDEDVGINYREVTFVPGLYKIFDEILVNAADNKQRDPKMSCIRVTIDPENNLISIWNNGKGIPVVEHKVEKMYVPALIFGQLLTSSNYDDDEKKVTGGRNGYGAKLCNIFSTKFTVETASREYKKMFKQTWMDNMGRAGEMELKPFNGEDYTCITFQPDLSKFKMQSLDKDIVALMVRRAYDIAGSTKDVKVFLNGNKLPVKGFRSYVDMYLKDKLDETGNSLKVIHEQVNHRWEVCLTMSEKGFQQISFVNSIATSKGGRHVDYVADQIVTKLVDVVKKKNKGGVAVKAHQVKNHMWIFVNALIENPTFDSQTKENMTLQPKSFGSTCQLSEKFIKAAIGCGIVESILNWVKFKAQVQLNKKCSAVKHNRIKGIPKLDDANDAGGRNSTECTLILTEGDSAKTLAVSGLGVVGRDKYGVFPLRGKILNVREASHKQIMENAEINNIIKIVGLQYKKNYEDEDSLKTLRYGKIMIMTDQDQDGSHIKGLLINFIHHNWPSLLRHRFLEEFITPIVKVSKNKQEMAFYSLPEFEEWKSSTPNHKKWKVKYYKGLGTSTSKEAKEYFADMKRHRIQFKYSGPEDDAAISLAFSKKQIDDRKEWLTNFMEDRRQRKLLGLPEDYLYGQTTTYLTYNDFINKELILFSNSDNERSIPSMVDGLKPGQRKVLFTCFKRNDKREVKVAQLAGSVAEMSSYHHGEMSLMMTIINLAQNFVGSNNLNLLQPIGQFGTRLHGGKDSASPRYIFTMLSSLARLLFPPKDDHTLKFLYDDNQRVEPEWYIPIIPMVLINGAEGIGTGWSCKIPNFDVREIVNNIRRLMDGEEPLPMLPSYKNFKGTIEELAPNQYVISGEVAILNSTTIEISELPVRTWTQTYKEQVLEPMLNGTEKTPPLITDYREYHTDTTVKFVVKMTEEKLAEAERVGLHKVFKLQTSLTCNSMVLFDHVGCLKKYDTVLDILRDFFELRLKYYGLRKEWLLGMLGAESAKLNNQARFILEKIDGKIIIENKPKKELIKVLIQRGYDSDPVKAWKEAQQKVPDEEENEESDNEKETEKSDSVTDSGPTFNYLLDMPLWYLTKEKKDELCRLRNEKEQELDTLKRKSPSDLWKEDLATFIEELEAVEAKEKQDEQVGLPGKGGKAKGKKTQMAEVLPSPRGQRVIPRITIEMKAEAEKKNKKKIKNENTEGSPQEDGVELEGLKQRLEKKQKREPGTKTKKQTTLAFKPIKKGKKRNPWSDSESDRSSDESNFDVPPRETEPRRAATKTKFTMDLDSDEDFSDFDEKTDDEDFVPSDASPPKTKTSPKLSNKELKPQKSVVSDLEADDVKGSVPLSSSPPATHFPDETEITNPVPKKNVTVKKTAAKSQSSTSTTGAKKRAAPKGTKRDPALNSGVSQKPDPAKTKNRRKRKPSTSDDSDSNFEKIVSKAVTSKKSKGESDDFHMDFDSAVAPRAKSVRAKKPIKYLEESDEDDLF

HeLa [14] = assay: Decrease in cyclin E expression in human HeLa cells at 3 uM after 24 hrs by immunoblot analysis; type: functional, cell-based
In short: (§3)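 HeLa cells exposed to 3 µM for several time intervals. Lysed in Tris pH 8.0/NP-40 buffer with protease and phosphatase inhibitors, and debris pelleted. Proteins resolved by SDS-PAGE and blotted to PVDF. Probed for PARP-1, procaspase 3, cyclin A, cyclin E, MRE11, p-Chk2 and γ-H2AX, with α-tubulin as loading control. HRP secondaries with luminol/p-iodophenol detection.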

HeLa [15] = assay: Increase in MRE11A expression in human HeLa cells at 3 uM after 24 hrs by immunoblot analysis; type: functional, cell-based; in short: as §3
HeLa [16] = assay: Induction of DNA damage in human HeLa cells assessed as increase in gamma-H2AX phosphorylation at 3 uM after 24 hrs by immunoblot analysis; type: functional, cell-based; in short: as §3
HeLa [17] = assay: Induction of apoptosis in human HeLa cells assessed as caspase 3 cleavage at 3 uM after 24 hrs by immunoblot analysis; type: functional, cell-based; in short: as §3
HeLa [18] = assay: Induction of apoptosis in human HeLa cells assessed as PARP cleavage at 3 uM after 24 hrs by immunoblot analysis; type: functional, cell-based; in short: as §3
[19] = Cytotoxicity against mouse erythrocytes assessed as lytic effect; type: cell-based; conditions: erythrocyte
HeLa [20] = assay: Increase in cyclin A expression in human HeLa cells at 3 uM after 24 hrs by immunoblot analysis; type: functional, cell-based; in short: as §3
HeLa [21] = assay: Induction of DNA damage in human HeLa cells assessed as increase in chk2 phosphorylation at 3 uM after 24 hrs by immunoblot analysis; type: functional, cell-based; in short: as §3
HeLa [22] = assay: Induction of intracellular reactive oxygen species production in human HeLa cells at 3 uM after 3 hrs DCFH-DA staining-based flow cytometric analysis relative to control; type: functional
In short: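 HeLa cells seeded at 3 × 10^5 per well and treated 24 h later at 3 µM for 3 h. Co-incubated with 5 µM DCFH-DA for 1 h at 37 °C. DCF fluorescence read by flow cytometry on 10 000 cells/sample and compared with untreated cells. H2O2 (500 µM) served as positive control.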

SMILES	GI50 (SW1573 [1])	GI50 (WiDr [2])	GI50 (HeLa [3])	GI50 (HBL-100 [4])	further results
COc1cccc2c1C(=O)C1=C(OC(C)(C)CC1)C2=O	> 100000 nM	> 100000 nM	> 100000 nM	28000 nM	
COc1ccc2c(c1)C(=O)C(O)=C(CC=C(C)C)C2=O	17000 nM	68000 nM	18000 nM	19000 nM	
CC1(C)CCC2=C(O1)c1c(O)cccc1C(=O)C2=O	360 nM	1900 nM	1100 nM	620 nM	Activity (HBL-100 [5]): Dose-dependent effect; Activity (WiDr [6]): Dose-dependent effect; Activity (WiDr [7]): Dose-dependent effect; Activity (SW1573 [8]): Dose-dependent effect; Activity (HeLa [9]): Dose-dependent effect; Activity (HeLa [10]): Dose-dependent effect; Activity (SW1573 [11]): Dose-dependent effect; Activity (HBL-100 [12]): Dose-dependent effect; inhibition [13]: inactive
COc1cccc2c1C(=O)C(=O)C1=C2OC(C)(C)CC1	1400 nM	86000 nM	5100 nM	2700 nM	
COc1ccc2c(c1)C(=O)C1=C(CCC(C)(C)O1)C2=O	27000 nM	82000 nM	40000 nM	28000 nM	
COc1ccc2c(c1)C(=O)C(=O)C1=C2OC(C)(C)CC1	450 nM	27000 nM	1700 nM	410 nM	
CC1(C)CCC2=C(O1)c1ccc(O)cc1C(=O)C2=O	2300 nM	21000 nM	2500 nM	2300 nM	
COc1cccc2c1C(=O)C(CC=C(C)C)=C(O)C2=O	26000 nM	> 100000 nM	30000 nM	22000 nM	
COc1cccc2c1C1=C(CCC(C)(C)O1)C(=O)C2=O	460 nM	2100 nM	1800 nM	690 nM	
CC1(C)CCC2=C(O1)c1ccccc1C(=O)C2=O [LAPACHONE]	840 nM		1000 nM	380 nM	Activity (HBL-100 [5]): Dose-dependent effect; Activity (WiDr [6]): Dose-dependent effect; Activity (WiDr [7]): Dose-dependent effect; Activity (SW1573 [8]): Dose-dependent effect; Activity (HeLa [9]): Dose-dependent effect; Activity (HeLa [10]): Dose-dependent effect; Activity (SW1573 [11]): Dose-dependent effect; Activity (HBL-100 [12]): Dose-dependent effect; inhibition [13]: inactive
CC1(C)CCC2=C(O1)c1cccc(OC(=O)C(C)(C)C)c1C(=O)C2=O	230 nM	2100 nM	1600 nM	180 nM	
CC1(C)CCC2=C(O1)c1cccc(O)c1C(=O)C2=O	29 nM	2000 nM	210 nM	36 nM	Activity (HBL-100 [5]): Dose-dependent effect; Activity (WiDr [6]): Dose-dependent effect; Activity (HeLa [14]): Active; Activity (WiDr [7]): Dose-dependent effect; Activity (SW1573 [8]): Dose-dependent effect; Activity (HeLa [15]): Active; Activity (HeLa [16]): Active; Activity (HeLa [9]): Dose-dependent effect; Activity (HeLa [17]): inactive; Activity (HeLa [18]): inactive; Activity (HeLa [10]): Dose-dependent effect; Activity (SW1573 [11]): Dose-dependent effect; Activity [19]: Non-toxic; Activity (HeLa [20]): Active; Activity (HBL-100 [12]): Dose-dependent effect; Activity (HeLa [21]): Active; inhibition [13]: inactive; fold change (FC) (HeLa [22]): 6
CC1(C)CCC2=C(O1)C(=O)c1c(O)cccc1C2=O	19000 nM	14000 nM	1800 nM	3400 nM	
